Screening results: PubChem BioAssay, Johns Hopkins Ion Channel Center
Kir21 block = Kir2.1 (mouse) channel inhibition; P35561; HEK293-Kir2.1, FluxOR thallium flux fluorescence; stronger effect = lower value; B-score at 10 µM; hit rate 0.85% among 310,000;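 active = fluorescence ratio B-score at or below minus 3 SD of library scores, with starting-brightness B-score within 2 SD, cut at about -4.2 in these data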;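 also: channel flux triggered by added potassium and thallium sulfate stimulus; B-score of peak minus minimum fluorescence over baseline after thallium stimulus; more negative B-score means stronger Kir2.1 block with less thallium influx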
MrgX1 antag = human MrgX1 receptor antagonism, primary screen; Q96LB2; MRGX1-HEK293 calcium flux, Fluo-4, BAM8-22 antagonism; stronger effect = lower value; hit rate 1.3% among 310,000; B-score at 10 µM; AID 588676;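 active = calcium-response B-score plate-corrected more than 3 library SD below zero, starting fluorescence within 5 deviations, no agonist response on first addition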;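 also: peak minus trough fluorescence over baseline after final BAM8-22 challenge near maximal dose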
Target sequence (Q96LB2 whole entry, looked up): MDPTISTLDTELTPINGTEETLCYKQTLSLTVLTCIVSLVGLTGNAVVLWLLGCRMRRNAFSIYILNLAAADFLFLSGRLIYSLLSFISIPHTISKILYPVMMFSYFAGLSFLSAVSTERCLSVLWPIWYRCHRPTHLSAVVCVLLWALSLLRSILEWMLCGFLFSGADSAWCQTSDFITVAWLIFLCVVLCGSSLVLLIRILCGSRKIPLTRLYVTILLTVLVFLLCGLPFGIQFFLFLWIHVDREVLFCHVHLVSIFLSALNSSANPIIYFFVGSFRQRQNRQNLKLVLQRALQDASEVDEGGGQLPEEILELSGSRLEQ
MrgX1 allo act = human MrgX1 positive allosteric modulation, primary screen; Q96LB2; MrgX1-HEK293, Fluo-4 calcium flux, FDSS; stronger effect = higher value; hit rate 0.63% among 310,000; B-score at 10 µM;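 active = plate-corrected calcium response at least 3 library SD above typical, normal starting fluorescence, not activating the receptor alone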;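 also: compound read alongside a low EC10 to EC30 dose of BAM8-22 agonist; peak minus trough fluorescence over baseline measured at the second addition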
RGS4 block = inhibitors of human RGS4 | B-score at 10 µM | HEK293 M3R/RGS4 inducible, Fluo-4 calcium flux; stronger effect = higher value; triggered by carbachol at its EC20 | P49798 | hit rate 0.45% among 310,000;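 active = B-score, a plate-corrected calcium signal, over three deviations above library mean, with baseline fluorescence within five deviations of library mean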;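 also: RGS4 expression induced by doxycycline in cells with stable M3 receptor; B-score is computed from the integrated fluorescence ratio over baseline after carbachol; higher B-score means a larger calcium signal and so more RGS4 inhibition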
Target sequence (P49798 whole entry, looked up): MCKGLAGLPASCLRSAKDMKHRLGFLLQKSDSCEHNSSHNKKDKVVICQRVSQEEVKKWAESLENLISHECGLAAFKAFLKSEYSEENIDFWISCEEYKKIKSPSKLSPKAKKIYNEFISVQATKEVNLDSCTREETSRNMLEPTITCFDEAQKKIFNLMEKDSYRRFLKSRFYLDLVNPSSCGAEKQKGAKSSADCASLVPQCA
RGS4 pot = potentiators or activators of RGS4. HEK293 M3R/inducible RGS4, carbachol calcium flux Fluo4; stronger effect = lower value. B-score at 10 µM. hit rate 0.92% among 310,000;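 active = B-score of the integrated calcium signal more than 4 SD below the library mean, with starting fluorescence not abnormally high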;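 also: negative B-score means reduced calcium response which marks RGS4 activation or potentiation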
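Assay system: Inducible-RGS4 HEK293 cells carrying M3 receptor | Schedule: Compound preincubation 20 min at room temperature before agonist | Signal: Kinetic calcium fluorescence imaging with Fluo4-AM dye, 2 µM | Read-out basis: B score from integrated fluorescence ratio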
MrgX1 ag = human MrgX1 receptor agonism, primary screen; MrgX1-HEK293 cells, Fluo-4 calcium fluorescence, agonist mode; stronger effect = higher value; B-score at 10 µM; hit rate 0.44% among 310,000;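 active = calcium response B-score plate-corrected fluorescence ratio at least 3 library SD, with starting fluorescence B-score inside 5 SD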
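Material: MrgX1-expressing HEK293 cells / Dosing: compound as first of three additions / Incubation: overnight seeding, then 1 h dark dye loading / Signal: Fluo-4 NW calcium fluorescence / Evaluation: B-scored fluorescence response ratio / Benchmarks: positive and negative control wells on each plate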
MrgX1 PAM conf = human MrgX1 positive allosteric modulation, re-confirmation. hit rate 13% among 1,200. AID 602413. MrgX1-HEK293, Fluo-4 calcium fluorescence, FDSS. shares compounds with MrgX1 allo act. activation (ratio percentage), % at 10 µM;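 active = ratio at least 3 SD above the weak peptide control, stable starting fluorescence, no direct agonism earlier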;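 also: compound followed by low BAM8-22 agonist challenge near EC20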
HEK293 Ca flux = MrgX1 antagonist counter-screen hit in parental HEK293 cells | Fluo-4 calcium fluorescence, FDSS | fluorescence ratio F(max-min)/F0 at 10 µM | shares compounds with MrgX1 antag | hit rate 2% among 4,000;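 active = duplicate-averaged calcium fluorescence ratio at least three times the standard deviation of buffer wells, a nonspecific response in parental cells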
HEK293 Ca counter = MrgX1 allosteric activator counter-screen hit in parental HEK293 cells. parental HEK293 calcium flux, Fluo-4 fluorescence ratio; stronger effect = higher value. fluorescence ratio F(max-min)/F0 at 10 µM. hit rate 0.4% among 4,000. shares compounds with MrgX1 antag;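 active = calcium fluorescence ratio, averaged over duplicates, at least 3 SD of the buffer-well ratio, meaning a nonspecific response in receptor-free cells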;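 also: untransfected parental HEK293 lacking MrgX1 used as counterscreen for MrgX1 allosteric activators; fluorescence change taken during the second addition on a kinetic imager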
HEK293 Ca cntr2 = counter-screen for MrgX1 activators: effect in parental HEK293 cells | shares compounds with MrgX1 antag | Fluo-4 calcium fluorescence (FDSS); stronger effect = higher value | fluorescence ratio F(max-min)/F0 at 10 µM | hit rate 8.7% among 4,000 | AID 624115;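 active = calcium fluorescence ratio at least three times the spread of buffer wells, meaning a non-specific response in parental cells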
Starred values were filed as active, the others as inactive; i = inactive; x = no result given. Most compounds without a hit are left out; they make up all but 4.1% or so of the library.

SMILES	Kir21 block	MrgX1 antag	MrgX1 allo act	RGS4 block	RGS4 pot	MrgX1 ag	MrgX1 PAM conf	HEK293 Ca flux	HEK293 Ca counter	HEK293 Ca cntr2
c1ccc(Cc2c[nH]c3ccccc23)cc1	1	i	6.6*	i	i	i	i	i	i	i
CCN(CC(=O)Nc1ccc(NC(C)=O)cc1)c1ccc(C(F)(F)F)cn1	0.03	i	9.6*	i	i	i	i	i	i	i
COC(=O)c1sc(NC(=S)NC(=O)c2ccccc2C)nc1C	0.41	i	7.3*	i	i	i	i	i	i	56*
CCCn1c(=O)c(C(=O)NCCCc2ccccc2)c(O)c2ccccc21	-0.32	i	6.8*	i	i	i	i	i	i	i
COc1cc(NC(=O)CCN2CCN(CCO)CC2)cc(OC)c1	-1.5	i	i	i	i	i	x	x	x	x
O=C(COC(=O)/C=C/c1ccc([N+](=O)[O-])cc1)NCc1ccccc1	-0.59	i	i	i	i	i	x	x	x	x
COc1ccc(NC(=O)C2CCN(S(=O)(=O)c3ccc(N4CCCC4=O)cc3)CC2)c(OC)c1	2.1	i	i	i	i	i	x	x	x	x
COc1ccc(/C=C(\C#N)C(=O)NCCc2ccccc2)cc1OCc1ccccc1	0.6	i	i	i	i	i	x	x	x	x
Cc1ccc2sc(NC(=O)c3ccc(N4C(=O)CCC4=O)cc3)nc2c1C	-0.25	i	i	i	i	i	x	x	x	x
O=S(=O)(c1ccccc1)N(CC(O)COc1ccccc1)c1ccccc1 (centres undefined)	-4.9	i	7.8*	i	i	i	i	i	i	i
CCN(CC(=O)Nc1c(F)cccc1F)C(=O)c1cccc(S(=O)(=O)N2CCN(c3ccccc3)CC2)c1	-0.32	i	i	i	i	i	x	x	x	x
CN(CC(=O)Nc1ccc(F)c(F)c1F)C(=O)c1ccc(-n2cncn2)c([N+](=O)[O-])c1	-1.9	i	i	i	i	i	x	x	x	x
CC1CCCC(NC(=O)CN2C(=O)c3cccnc3Oc3ccc(Cl)cc32)C1C (centres undefined)	0.76	i	11*	i	i	i	i	i	i	78*
CC(=O)Oc1ccc(C(=O)Nc2ccccc2C(=O)Nc2cccc(C(=O)O)c2)cc1	0.43	i	10*	i	i	i	i	i	i	i
CCCCc1nc2cc(C(=O)NCc3cn(C)nc3C)ccc2o1	0.91	i	i	i	i	i	x	x	x	x
CC(=O)N(c1ccccc1C)S(=O)(=O)c1ccc(Cl)cc1	1.6	i	8.7*	i	i	i	i	i	i	i
COc1ccccc1/C=C/C1C(C(=O)OCC(C)C)=C(C)N=C2SCCC(=O)N21 (centres undefined)	0.39	i	i	i	i	i	x	x	x	x
Cc1ccc(CS(=O)(=O)CCC(=O)NCC2CCCO2)cc1 (centres undefined)	0.69	i	i	i	i	i	x	x	x	x
Cc1cccc(N(C)C(=O)c2cnn(-c3ccccc3)c2C)c1	-0.04	i	13*	i	i	i	i	i	i	i
COc1ccc(/C=C/C(=O)Nc2ccc3c(c2)CCC3)cc1OC	0.09	i	i	i	i	i	x	x	x	x
O=C(c1ccccc1)C1CCN(C(=O)C2CCC(=O)N(Cc3cccc(F)c3)C2)CC1 (centres undefined)	1.4	x	x	i	i	x	x	x	x	x
COc1cc(C)c(NC(c2ccccc2)c2ccccc2)cc1OC	-1.4	i	8.7*	i	i	i	i	i	i	i
COc1ccc(C(=O)Nc2scc(-c3ccc(Cl)cc3Cl)c2C(N)=O)cc1	0.52	i	27*	i	i	i	20%*	i	i	i
O=C(NCc1ccccn1)c1ccccc1OCc1ccc(F)cc1	-1.1	i	i	i	i	i	x	x	x	x
Cc1ccc(C(=O)COC(=O)CCC(=O)Nc2ccccc2Cl)cc1[N+](=O)[O-]	1.3	i	i	i	i	i	x	x	x	x
SMILES	Kir21 block	MrgX1 antag	MrgX1 allo act	RGS4 block	RGS4 pot	MrgX1 ag	MrgX1 PAM conf	HEK293 Ca flux	HEK293 Ca counter	HEK293 Ca cntr2
O=C(Nc1cc(F)c(Br)cc1F)c1ccc(Cl)cc1	1.3	i	21*	i	i	i	10%*	i	i	i
Cc1ccc(-c2csc(NC(=O)c3cccc(S(=O)(=O)N4CCN(C)CC4)c3)n2)cc1	0.25	i	i	i	i	i	x	x	x	x
c1ccc(C(c2ccccn2)c2ccccn2)cc1	-0.75	i	i	i	i	i	x	x	x	x
CCN1CCN(S(=O)(=O)c2cccc3nsnc23)CC1	-0.17	i	i	i	i	i	x	x	x	x
CC(=O)Nc1ccc(S(=O)(=O)NCc2ccc(C(=O)N3CCOCC3)cc2)cc1	-0.08	i	7.4*	i	i	i	i	i	i	i
CCOC1=C/C(=C/c2c(N)n3nc(S(=O)(=O)CC)sc3nc2=O)C=CC1=O	-3.1	i	34*	i	i	i	i	0.64*	i	46*
Clc1ccc(-c2nnnn2-c2ccc(Cl)cc2)cc1	-0.39	i	11*	i	i	i	i	i	i	i
CC1CC1C(=O)OCC(=O)Nc1ccccc1Oc1ccccc1 (centres undefined)	-0.21	i	12*	i	i	i	i	i	i	i
O=c1cc(Cl)c(-c2ccccc2)nn1Cc1ccc(Cl)cc1	0.69	i	i	i	i	i	x	x	x	x
COc1ccc(Nc2nc3ccccc3n3nnnc23)cc1	-1.8	i	13*	i	i	i	i	i	i	i
CC1CCN(C(=O)CC2C(=O)Nc3c2c(=O)n(C)c(=O)n3Cc2ccccc2)CC1 (centres undefined)	0.01	i	i	i	i	i	x	x	x	x
Cc1cc(C)c(NC(=O)/C(C#N)=C/c2ccc(OCc3ccc(F)cc3)cc2)c(C)c1	0	i	i	i	i	i	x	x	x	x
Cc1ccccc1Nc1nc(N)nc(CSc2nc3ccccc3s2)n1	-3.6	i	8.8*	i	i	i	i	i	i	i
